Here are results for two molecules from article PMC10849882 (The Journal of Cell Biology, 2024).

One assay addresses IMPDH1(546)-Y12A (Homo sapiens, UniProt P20839, Y12A). The assay is described as follows: IMPDH1 activity assay, GTP inhibition. It counts as biochemical. The method in brief:
(§1)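 Enzyme at 1 µM in pH 7.0 HEPES/KCl/DTT activity buffer, preincubated 30 min at 20°C with 1 mM ATP, 1 mM IMP, 1 mM MgCl2 and graded GTP. Reaction started with 300 µM NAD+. NADH followed at 340 nm (25°C, per minute, 15 min) against a standard curve. Specific activity from the 2–7 min slope; three measurements per point. IC50 and Hill coefficient from a least-squares four-parameter fit, 90% confidence intervals.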

For a further assay, the target named is IMPDH1(595)-Y12A (Homo sapiens, UniProt P20839, Y12A). Briefly: IMPDH1 activity assay, GTP inhibition. It counts as biochemical. The method in brief: as §1
Sequence of IMPDH1(595)-Y12A (P20839 1-509 Y12A): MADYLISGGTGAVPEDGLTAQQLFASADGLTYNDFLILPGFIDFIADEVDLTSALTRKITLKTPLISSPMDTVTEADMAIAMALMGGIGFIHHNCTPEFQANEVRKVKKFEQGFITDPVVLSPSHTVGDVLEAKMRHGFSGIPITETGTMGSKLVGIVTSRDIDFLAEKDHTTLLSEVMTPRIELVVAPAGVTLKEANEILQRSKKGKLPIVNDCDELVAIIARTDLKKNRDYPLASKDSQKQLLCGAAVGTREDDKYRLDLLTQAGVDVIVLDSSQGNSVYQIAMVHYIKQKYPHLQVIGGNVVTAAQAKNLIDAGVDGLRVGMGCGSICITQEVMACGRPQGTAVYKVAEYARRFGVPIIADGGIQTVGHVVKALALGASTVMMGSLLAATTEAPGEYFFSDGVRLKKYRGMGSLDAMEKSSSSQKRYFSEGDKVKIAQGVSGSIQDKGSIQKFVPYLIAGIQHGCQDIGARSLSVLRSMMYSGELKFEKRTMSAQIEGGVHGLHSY
The target in another assay is IMPDH1(595)-Y12A-S477D (Homo sapiens, UniProt P20839, S477D/Y12A). The assay is described as follows: IMPDH1 activity assay, GTP inhibition. It counts as biochemical. The method in brief:
as §1

Another assay addresses IMPDH1(546)-S477D (Homo sapiens, UniProt P20839, S477D). Briefly: IMPDH1 activity assay, GTP inhibition. It counts as biochemical. The method in brief: (§2)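 Recombinant human retinal-variant enzyme (E. coli BL21(DE3), 6xHis-SUMO tag removed by ULP1, gel filtration). Enzyme diluted ≥100-fold to 1 µM in pH 7.0 HEPES/KCl/DTT buffer. Preincubated 30 min at 20°C with 1 mM ATP, 1 mM IMP, 1 mM MgCl2 and varying GTP. Started with 300 µM NAD+. NADH read at A340, 25°C, each minute for 15 min. Rate from a 2–7 min slope. Triplicate; four-parameter variable-slope fit with 90% CI.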

The target of the next assay is IMPDH1(595)-WT (Homo sapiens, UniProt P20839). The assay is described as follows: IMPDH1 activity assay, GTP inhibition. It counts as biochemical. In a few lines:
as §2

The next assay has as its target IMPDH1(546)-WT (Homo sapiens, UniProt P20839). Briefly: IMPDH1 activity assay, GTP inhibition. Format: biochemical. The method in brief:
as §2

For a further assay, the target named is IMPDH1(546)-Y12A-S477D (Homo sapiens, UniProt P20839, S477D/Y12A). The assay is described as follows: IMPDH1 activity assay, GTP inhibition. Format: biochemical. In a few lines: as §1
Sequence of IMPDH1(546)-Y12A-S477D (P20839 1-509 Y12A/S477D): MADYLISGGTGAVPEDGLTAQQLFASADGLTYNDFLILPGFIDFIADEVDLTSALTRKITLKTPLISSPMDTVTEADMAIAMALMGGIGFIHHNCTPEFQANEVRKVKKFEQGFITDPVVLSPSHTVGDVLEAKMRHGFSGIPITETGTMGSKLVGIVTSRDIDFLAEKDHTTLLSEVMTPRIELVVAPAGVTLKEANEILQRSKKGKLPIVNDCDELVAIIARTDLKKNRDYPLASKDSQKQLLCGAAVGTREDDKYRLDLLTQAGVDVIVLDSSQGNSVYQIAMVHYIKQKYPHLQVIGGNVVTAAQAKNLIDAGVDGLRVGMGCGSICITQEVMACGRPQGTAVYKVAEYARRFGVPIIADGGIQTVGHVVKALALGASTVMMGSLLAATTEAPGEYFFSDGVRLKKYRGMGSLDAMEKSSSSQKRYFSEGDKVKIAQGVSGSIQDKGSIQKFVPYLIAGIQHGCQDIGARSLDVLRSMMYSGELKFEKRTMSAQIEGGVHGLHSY
For a further assay, the target named is IMPDH1(595)-S477D (Homo sapiens, UniProt P20839, S477D). Briefly: IMPDH1 activity assay, GTP inhibition. It counts as biochemical. The method in brief:
as §2

The test system of the next assay is HeLa cells. Briefly: Ribavirin-induced IMPDH filament assembly in cells, immunofluorescence. It counts as cell-based, human. Particulars: 1 mM ribavirin for 2 h. The method in brief:
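HeLa (ATCC CCL-2) in DMEM/10% FBS, 37°C, 5% CO2. Seeded 4×10^4 cells/well on chambered glass slides and transfected next day with 328 ng plasmid (TransIT-HeLaMONSTER). After 48 h, fixed in 4% paraformaldehyde and Triton-permeabilised. Stained with anti-IMPDH2 (endogenous plus transfected), anti-FLAG and DAPI. Imaged by widefield 40×. Two biological replicates, ≥100 cells counted per condition.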

Setting [1] is: Hill coefficient of GTP inhibition curve.

Sequence of IMPDH1(595)-WT (P20839 1-558 isoform P20839-3 limits assumed): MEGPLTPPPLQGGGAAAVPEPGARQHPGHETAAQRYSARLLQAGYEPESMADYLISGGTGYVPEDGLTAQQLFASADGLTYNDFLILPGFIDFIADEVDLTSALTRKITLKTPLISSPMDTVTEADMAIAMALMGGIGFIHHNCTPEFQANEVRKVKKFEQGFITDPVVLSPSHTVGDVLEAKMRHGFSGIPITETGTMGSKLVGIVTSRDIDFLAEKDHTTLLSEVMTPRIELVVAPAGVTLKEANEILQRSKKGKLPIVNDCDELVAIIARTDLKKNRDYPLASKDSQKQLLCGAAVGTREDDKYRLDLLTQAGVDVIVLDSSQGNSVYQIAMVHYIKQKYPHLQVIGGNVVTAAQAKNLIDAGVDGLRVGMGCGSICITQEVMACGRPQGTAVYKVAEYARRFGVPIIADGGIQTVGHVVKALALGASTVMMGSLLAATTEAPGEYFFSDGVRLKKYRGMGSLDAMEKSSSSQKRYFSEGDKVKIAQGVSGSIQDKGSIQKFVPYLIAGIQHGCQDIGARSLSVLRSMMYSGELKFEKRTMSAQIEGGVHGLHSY
Sequence of IMPDH1(595)-Y12A-S477D (P20839 1-509 Y12A/S477D): as the sequence (P20839 1-509 Y12A/S477D) above
Sequence of IMPDH1(546)-Y12A (P20839 1-509 Y12A): as the sequence (P20839 1-509 Y12A) above
Sequence of IMPDH1(595)-S477D (P20839 1-509 S477D): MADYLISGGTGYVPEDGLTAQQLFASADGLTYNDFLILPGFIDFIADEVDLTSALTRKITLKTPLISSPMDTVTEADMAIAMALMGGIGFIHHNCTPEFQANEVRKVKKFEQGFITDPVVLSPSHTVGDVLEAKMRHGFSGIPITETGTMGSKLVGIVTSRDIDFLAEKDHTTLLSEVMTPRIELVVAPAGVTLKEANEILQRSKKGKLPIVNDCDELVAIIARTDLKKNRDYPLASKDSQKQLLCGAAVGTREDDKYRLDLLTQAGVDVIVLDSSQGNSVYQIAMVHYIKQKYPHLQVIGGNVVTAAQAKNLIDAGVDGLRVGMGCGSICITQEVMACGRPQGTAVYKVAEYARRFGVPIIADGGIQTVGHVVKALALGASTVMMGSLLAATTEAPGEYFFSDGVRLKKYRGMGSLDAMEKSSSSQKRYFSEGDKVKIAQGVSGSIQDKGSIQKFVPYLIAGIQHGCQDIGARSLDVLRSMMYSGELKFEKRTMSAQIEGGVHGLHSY
Sequence of IMPDH1(546)-S477D (P20839 1-509 S477D): as above
Sequence of IMPDH1(546)-WT (P20839 1-509 limits assumed): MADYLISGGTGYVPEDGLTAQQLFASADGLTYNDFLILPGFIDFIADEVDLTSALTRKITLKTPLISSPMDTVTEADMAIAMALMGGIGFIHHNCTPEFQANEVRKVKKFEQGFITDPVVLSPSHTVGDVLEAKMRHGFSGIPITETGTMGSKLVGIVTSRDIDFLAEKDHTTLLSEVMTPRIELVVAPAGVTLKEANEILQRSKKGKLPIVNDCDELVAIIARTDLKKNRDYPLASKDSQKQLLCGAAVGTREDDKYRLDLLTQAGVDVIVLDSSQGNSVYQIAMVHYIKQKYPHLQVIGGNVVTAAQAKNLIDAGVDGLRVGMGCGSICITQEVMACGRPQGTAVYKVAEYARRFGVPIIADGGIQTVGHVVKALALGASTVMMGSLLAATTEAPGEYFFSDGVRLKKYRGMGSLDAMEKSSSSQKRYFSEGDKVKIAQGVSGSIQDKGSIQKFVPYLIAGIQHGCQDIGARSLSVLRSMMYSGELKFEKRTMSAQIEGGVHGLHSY

`Nc1nc2c(ncn2[C@@H]2O[C@H](COP(=O)(O)OP(=O)(O)OP(=O)(O)O)[C@@H](O)[C@H]2O)c(=O)[nH]1` [GTP, guanosine triphosphate]: the IC50 (in general, the concentration that inhibits the measured activity by half) on IMPDH1(546)-Y12A was found to be 538 µM; on IMPDH1(595)-Y12A, 473 µM; against IMPDH1(595)-Y12A-S477D, 464 µM; on IMPDH1(546)-S477D, 486 µM; against IMPDH1(595)-WT, 1150 µM; on IMPDH1(546)-WT it was 757 µM. The values for the IC50 against IMPDH1(546)-Y12A-S477D and on IMPDH1(595)-S477D were 458 µM and 603 µM, respectively. Further, the Hill best-fit on IMPDH1(546)-Y12A (setting [1]) is reported as 4.0; on IMPDH1(595)-Y12A (setting [1]), 4.5; at IMPDH1(595)-Y12A-S477D (setting [1]) it was 4.1; on IMPDH1(546)-S477D (setting [1]) it was 3.7; on IMPDH1(595)-WT (setting [1]), 2.3; on IMPDH1(546)-WT (setting [1]), 4.6. For the same molecule, the Hill best-fit at IMPDH1(546)-Y12A-S477D (setting [1]) was found to be 4.2; on IMPDH1(595)-S477D (setting [1]) it was 3.7.
On to `NC(=O)c1ncn([C@@H]2O[C@H](CO)[C@@H](O)[C@H]2O)n1` [ribavirin], for which the “Percentage of transfected cells containing filaments” value is listed as 100% in the assay on HeLa cells (cells transfected with FLAG-tagged IMPDH1(546)-S477A), 2% in the assay with HeLa cells (cells transfected with FLAG-tagged IMPDH1(546)-S477D) and 2% in the assay with HeLa cells (cells transfected with FLAG-tagged IMPDH1(595)-S477D).
